Where “and” joins values, the source holds several entries; their conditions need not be identical. Identical values can stand only once.

The target in test [1] is T1, Geranylgeranyl transferase type I (Homo sapiens, UniProt P49354+P53609). Kind of test: Inhibition of geranylgeranylation of the C-terminal CAAX sequence of Rap 1a in PSN-1 cells. It is filed as functional, cell-based. An outline of the steps:
(§1)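 PSN-1 cells; the read-out is inhibition of geranylgeranylation at the C-terminal CAAX sequence of Rap 1a, reported as EC50. Values are the mean of at least two determinations.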

Test [2] concerns the target T2, Protein farnesyltransferase (Homo sapiens, UniProt P49354+P49356). Kind of test: Inhibitor of Farnesyl protein transferase (FTPase) required to reduce radiolabel [1-3H] incorporation by 50%. The test is classed as protein-complex assay. An outline of the steps:
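Purified recombinant FPTase transfers [1-3H]FPP onto a recombinant protein substrate carrying the K-ras C-terminus. IC50 is the inhibitor concentration that lowers radiolabel incorporation by 50% relative to uninhibited controls. Values are the mean of at least two determinations.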

The target in test [3] is T1, Geranylgeranyl transferase type I. Nature of the test: (§2) Inhibition of [1-3H]-GGPP incorporation into biotinylated K4B-Ras peptide by geranylgeranyl transferase in the presence of 5 mM ATP. The test is classed as protein-complex assay. In outline:
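Scintillation proximity assay: GGPTase reaction of [1-3H]GGPP with a biotinylated peptide of the K4B-Ras C-terminus at several inhibitor concentrations. IC50 is the concentration cutting radiolabel incorporation by 50% relative to uninhibited controls. Values are the mean of at least two determinations.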

The target of test [4] is T2, Protein farnesyltransferase. Kind of test: The concentration required to displace 50% of a highly potent radiolabeled FPTase inhibitor. The test is classed as protein-complex assay.
The target of test [5] is T1, Geranylgeranyl transferase type I. Described as §2. It is filed as protein-complex assay. An outline of the steps:
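Scintillation proximity assay: GGPTase reaction of [1-3H]GGPP with a biotinylated peptide of the K4B-Ras C-terminus at several inhibitor concentrations. Values are the mean of at least two determinations.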
This is another data set of the same source.

For test [6], the target named is T2, Protein farnesyltransferase. Kind of test: Displacement of radiolabeled farnesyl transferase inhibitor. It is filed as protein-complex assay.
For test [7] the target is unchanged. Nature of the test: Inhibition of Farnesyl protein transferase radiolabel [1-3H] incorporation. The test is classed as protein-complex assay.
Test [8] has as its target T1, Geranylgeranyl transferase type I. Kind of test: Inhibition of geranylgeranylation of C-terminal CAAX sequence of Rap 1a in PSN-1 cells. It is filed as functional, cell-based. An outline of the steps: as §1

For orientation: EC50 means the concentration giving half of the maximal effect. High values mean weaker potency, low ones greater potency. By IC50 is commonly meant the concentration needed to halve the response being measured. On to `N#Cc1ccc(Cn2cncc2CN2CCN(C(=O)OCc3ccccc3CC(F)(F)F)CC2)cc1`, for which, in test [1], the concentration giving a half-maximal response (EC50) came to 50 nM. Further, the figures for the 50% inhibitory concentration (IC50) in test [2], in test [3] and in test [4] were 2.5 nM, 4.82 nM and 0.85 nM, respectively.
For `CCOc1ccccc1COC(=O)N1CCN(Cc2cnc(C)n2Cc2ccc(C#N)cc2)CC1`, the IC50 is 1.5 nM in test [2], 80 nM in test [3] and 1.13 nM in test [4].
As to `COc1ncccc1COC(=O)N1CCN(Cc2cncn2Cc2ccc(C#N)cc2)CC1`, the IC50 in test [2] was found to be 18 nM; in test [3], 48 nM; in test [4] it was 13 nM.
In test [1], `N#Cc1ccc(Cn2cncc2CN2CCN(C(=O)OCc3ccccc3OC(F)(F)F)CC2)cc1` showed a half-maximal effective concentration (EC50) of 18 nM. Further, the values for the concentration for half-maximal inhibition (IC50) in test [2], in test [3] and in test [4] were 0.36 nM, 0.16 nM and 2.2 nM, respectively.
In test [1], `CCOc1ccccc1COC(=O)N1CCN(Cc2cncn2Cc2ccc(C#N)cc2)CC1` had an EC50 of 71 nM. Besides, the IC50 turned out to be 1.6 nM in test [2], 0.32 nM in test [3] and 4.52 nM in test [4].
For the molecule `N#Cc1ccc(Cn2cncc2CN2CCN(C(=O)OCc3cccc(OC(F)(F)F)c3)CC2)cc1`, the results for the IC50 in test [2], in test [3] and in test [4] were 13.4 nM, 74 nM and 12.1 nM, respectively.
In the case of `CCOc1ncccc1COC(=O)N1CCN(Cc2cncn2Cc2ccc(C#N)cc2)CC1`, the figures for the IC50 in test [2], in test [3] and in test [4] were 5 nM, 8.7 nM and 8.67 nM, respectively.
As for `Cc1ccccc1COC(=O)N1CCN(Cc2cncn2Cc2ccc(C#N)cc2)CC1`, the IC50 is 6.4 nM in test [2], 62.9 nM in test [4] and 9.1 nM in test [5].
For `Cc1ncc(CN2CCN(C(=O)OCc3ccccc3OC(F)(F)F)CC2)n1Cc1ccc(C#N)cc1`, the IC50 is 0.34 nM in test [6], 0.33 nM in test [7] and 53 nM in test [5]. This molecule showed an EC50 in test [8] of 660 nM.
Turning to `COCc1ccccc1COC(=O)N1CCN(Cc2cncn2Cc2ccc(C#N)cc2)CC1`, the IC50 in test [2] was determined as 6.1 nM; in test [3] it was 0.32 nM; in test [4], 9.1 nM.
As for `N#Cc1ccc(Cn2cncc2CN2CCN(C(=O)OCc3ccc4c(c3)OCO4)CC2)cc1`, the IC50 was determined as 102 nM in test [2] and 121 nM in test [3].
Consider `COCc1ccccc1COC(=O)N1CCN(Cc2cnc(C)n2Cc2ccc(C#N)cc2)CC1`, for which the figures for the IC50 in test [6], in test [7] and in test [5] were 3.17 nM, 17 nM and 178 nM, respectively. In test [8], this molecule returned an EC50 of 680 nM.
As to `Cc1ncc(CN2CCN(C(=O)OCc3ccccc3)CC2)n1Cc1ccc(C#N)cc1`, the values for the 50% inhibitory concentration (IC50) in test [2] and in test [3] were 19 nM and 789 nM, respectively.
The corresponding values for `CS(=O)(=O)c1ccccc1COC(=O)N1CCN(Cc2cncn2Cc2ccc(C#N)cc2)CC1` are 99 nM and 18 nM.
For `N#Cc1ccc(Cn2cncc2CN2CCN(C(=O)OCc3cccc4c3OCO4)CC2)cc1`, the IC50 worked out at 15.5 nM in test [2], 19.8 nM in test [3] and 10.9 nM in test [4].
Turning to `N#Cc1ccc(Cn2cncc2CN2CCN(C(=O)OCc3ccccc3Cl)CC2)cc1`, the IC50 amounted to 6.8 nM in test [2], 0.68 nM in test [3] and 7.95 nM in test [4].
For the molecule `Cc1cccc(COC(=O)N2CCN(Cc3cncn3Cc3ccc(C#N)cc3)CC2)c1`, the IC50 in test [2] turned out to be 34 nM; in test [3], 76 nM; in test [4], 166 nM.
Regarding `COc1ccccc1COC(=O)N1CCN(Cc2cncn2Cc2ccc(C#N)cc2)CC1`, the concentration for half-maximal inhibition (IC50) in test [2] was 3.1 nM; in test [3], 0.84 nM; in test [4], 4 nM and 27 nM.

For the origin of these results see ChEMBL document CHEMBL1135197, “The synthesis and biological evaluation of a series of potent dual inhibitors of farnesyl and geranyl-Geranyl protein transferases” (Bioorg Med Chem Lett, 2002).
